Test results published in ChEMBL document CHEMBL1142431, “Benzodioxoles: novel cannabinoid-1 receptor inverse agonists for the treatment of obesity” (J Med Chem, 2008).
Active and inactive are the calls of the source. No cut-off for these calls is given here.

Tests used:
[1] = target: T1, Cannabinoid receptor 1 (Homo sapiens, UniProt P21554); assay: Activity at human CB1R expressed in HEK293 cells assessed as intracellular cAMP level; format: functional, cell-based
[2] = test system: Mus musculus; assay: Reversal of CP-55940-induced hypothermia in po dosed NMRI mouse assessed as rectal temperature; format: functional; conditions: read-out: ID50 (the source's name)
How it was run: (§1)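 Mice housed eight per group, eight per dose, habituated at least 2 h. Test compound in 0.3% Tween 80 (10 mL/kg) given 90 min before CP 55940 (0.3 mg/kg iv, same vehicle). Body temperature read 20 min before compound, just before CP 55940, and 20 min after it.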

[3] = Clearance in human liver microsomes; format: ADME, Microsome; conditions: liver microsomes
How it was run: (§2)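 Test compound at 2 µM incubated with liver microsomes (0.5 mg protein/mL) in 50 mM potassium phosphate pH 7.4 at 37 °C. Reaction started with an NADPH-generating system (glucose-6-phosphate 3.2 mM, NADP 2.6 mM, MgCl2 6.5 mM). Six samples over 30 min, quenched in methanol with internal standard, then LC-MS/MS for substrate depletion. CLint taken from the first-order decay, normalized to protein.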

[4] = target: T1, Cannabinoid receptor 1; assay: biochemical; format: cell-based, HEK293
[5] = Clearance in rat liver microsomes; format: ADME, Microsome; conditions: liver microsomes; how it was run: as §2
[6] = test system: Mus musculus; assay: Reversal of CP-55940-induced hypothermia in NMRI mouse assessed as rectal temperature at 30 mg/kg, po; format: functional, organism-based; parameters: dose 30 mg/kg; how it was run: as §1
[7] = test system: Mus musculus; assay: Reversal of CP-55940-induced hypothermia in NMRI mouse assessed as rectal temperature at 30 mg/kg, ip; format: functional; how it was run: as §1
[8] = test system: Rattus norvegicus; assay: Reduction in body fat in po dosed diet-induced obesity Sprague-Dawley rat model; format: functional, organism-based
How it was run: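 Sprague-Dawley rats fed HFD from 3 weeks of age for 10 weeks; high responders (body weight exceeding chow controls by >2 SD) grouped n = 9. After 3 days gavage adaptation, daily oral dosing at 5:00 p.m. for 2 weeks in 7.5% gelatine/0.62% NaCl in water, 2 mL/kg. Fat and lean mass by MRI before and at end of treatment.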

[9] = target: Cannabinoid receptor 2 (Homo sapiens, UniProt P34972); assay: Binding affinity to human CB2R
Cannabinoid receptor 2, sequence (P34972 whole entry): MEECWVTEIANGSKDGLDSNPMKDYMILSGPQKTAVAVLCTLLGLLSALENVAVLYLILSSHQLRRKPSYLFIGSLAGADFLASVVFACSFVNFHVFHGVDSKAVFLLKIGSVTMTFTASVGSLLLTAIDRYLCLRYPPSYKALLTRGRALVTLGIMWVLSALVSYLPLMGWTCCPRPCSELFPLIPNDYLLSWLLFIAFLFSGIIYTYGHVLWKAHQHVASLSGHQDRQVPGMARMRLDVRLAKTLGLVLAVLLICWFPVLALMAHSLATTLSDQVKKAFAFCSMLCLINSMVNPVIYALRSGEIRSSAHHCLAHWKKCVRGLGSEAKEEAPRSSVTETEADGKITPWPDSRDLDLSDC

T1 sequence (P21554 whole entry): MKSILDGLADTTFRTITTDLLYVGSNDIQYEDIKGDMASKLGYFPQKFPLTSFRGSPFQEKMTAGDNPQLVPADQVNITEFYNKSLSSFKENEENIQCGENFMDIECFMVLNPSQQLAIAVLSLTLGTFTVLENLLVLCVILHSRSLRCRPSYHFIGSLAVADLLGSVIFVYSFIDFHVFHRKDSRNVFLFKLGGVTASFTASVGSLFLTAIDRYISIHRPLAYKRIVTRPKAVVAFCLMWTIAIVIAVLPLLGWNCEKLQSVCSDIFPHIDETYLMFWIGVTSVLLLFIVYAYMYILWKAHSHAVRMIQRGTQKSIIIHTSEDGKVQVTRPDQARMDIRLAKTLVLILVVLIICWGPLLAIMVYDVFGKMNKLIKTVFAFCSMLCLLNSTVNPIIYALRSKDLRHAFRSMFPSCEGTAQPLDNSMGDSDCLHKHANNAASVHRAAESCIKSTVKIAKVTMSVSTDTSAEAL

Row | SMILES | EC50 [1] [nM] | microsomal CLint [3] [µL/min/mg] | Ki [4] [nM] | microsomal CLint [5] [µL/min/mg] | further results
1 | O=C(c1cc2c(cc1F)OC(c1ccccc1F)(c1ccc(Cl)cc1Cl)O2)N1CCOCC1 (stereo unspecified) | 2 | 21 | 4 | 123 | ED50 [2]: 6 mg/kg
2 | O=S(=O)(c1cc2c(cc1F)OC(c1ccc(F)cc1)(c1ccc(Cl)cc1Cl)O2)N1CCOCC1 (stereo unspecified) | 3 | 20 | 9 | 53 | ED50 [2]: 16 mg/kg
3 | O=S(=O)(c1cc2c(cc1F)OC(c1ccc(F)cc1F)(c1ccc(F)cc1F)O2)N1CCC(F)(F)CC1 | 3 | 271 | 3 | 287 | Activity [6]: inactive; Activity [7]: inactive
4 | O=C(c1cc2c(cc1F)OC(c1ccc(F)cc1)(c1ccc(Cl)cc1Cl)O2)N1CCOCC1 (stereo unspecified) | 11 | 10 | 4 | 22 | ED50 [2]: 5 mg/kg
5 | O=C(c1cc2c(cc1F)OC(c1ccc(F)cc1)(c1ccc(F)cc1)O2)N1CCCCC1 | 72 | 48 | 7 | 81 | –
6 | O=C(c1cc2c(cc1F)OC(c1ccc(F)cc1F)(c1ccc(F)cc1F)O2)N1CCC(F)(F)CC1 | 2 | 17 | 6 | 5 | –
7 | Fc1ccc(C2(c3ccc(F)cc3)Oc3cc(F)c(CN4CCOCC4)cc3O2)cc1 | – | – | > 1000 | – | –
8 | O=C(c1cc2c(cc1Br)OC(c1ccccc1)(c1ccccc1)O2)N1CCOCC1 | – | – | 873 | – | –
9 | O=C(c1cc2c(cc1F)OC(c1ccc(F)cc1)(c1ccc(F)cc1)O2)N1CCOCC1 | – | – | 18 | – | –
10 | O=C(c1cc2c(cc1F)O[C@@](c1ccc(F)cc1)(c1ccc(Cl)cc1Cl)O2)N1CCOCC1 | – | – | 35 | – | –
11 | Cc1cc2c(cc1C(=O)N1CCOCC1)OC(c1ccccc1)(c1ccccc1)O2 | – | – | 509 | – | –
12 | O=C(c1cc2c(cn1)OC(c1ccccc1)(c1ccccc1)O2)N1CCCCC1 | – | – | 13 | – | –
13 | O=C(c1ccc2c(c1)OC(c1ccccc1)(c1ccccc1)O2)N1CCOCC1 | 784 | – | 50 | – | –
14 | O=C(c1cc2c(cc1Cl)OC(c1ccccc1)(c1ccccc1)O2)N1CCOCC1 | – | 44 | 216 | 388 | –
15 | O=S(=O)(c1ccc2c(c1)OC(c1ccccc1)(c1ccccc1)O2)N1CCCCC1 | – | 137 | 38 | 549 | Activity [7]: inactive
16 | O=C(c1cc2c(cc1F)OC(c1ccc(F)cc1)(c1ccc(Cl)cc1Cl)O2)N1CCCCC1 (stereo unspecified) | 5 | 31 | 4 | 89 | –
17 | Cc1c(C(=O)NN2CCCCC2)nn(-c2ccc(Cl)cc2Cl)c1-c1ccc(Cl)cc1 | – | – | – | – | Activity [8]: Active
18 | O=C(c1ccc2c(c1)OC(c1ccc(F)cc1)(c1ccc(Cl)cc1Cl)O2)N1CCOCC1 (stereo unspecified) | 156 | 19 | 30 | 4 | –
19 | O=S(=O)(c1cc2c(cc1F)OC(c1ccc(F)cc1F)(c1ccc(F)cc1F)O2)N1CCOCC1 | 11 | 102 | 25 | 149 | Activity [6]: inactive; Activity [7]: inactive
20 | CCCCCn1cc(C(=O)c2ccc3ccccc3c2)c2ccc(S(C)(=O)=O)cc21 | – | – | 110 | – | –
21 | O=C(CC(c1ccccc1)c1ccccc1)N1CC=C(c2ccc(Cl)cc2)CC1 | – | – | 1500 | – | –
22 | O=C(c1cc2c(cc1F)OC(c1ccc(F)cc1F)(c1ccc(F)cc1F)O2)N1CCOCC1 | 4 | 96 | 7 | 30 | ED50 [2]: 8 mg/kg
23 | N#Cc1cc2c(cc1C(=O)N1CCOCC1)OC(c1ccccc1)(c1ccccc1)O2 | – | – | 277 | – | –
24 | O=C(c1cc2c(cc1F)OC(c1ccccc1)(c1ccccc1)O2)N1CCCCC1 | 1.2 | 50 | 11 | 486 | –
25 | O=C(c1cc2c(cc1F)OC(c1ccc(F)cc1F)(c1ccc(F)cc1F)O2)N1CCCCC1 | 2 | 34 | 1 | 122 | –
26 | O=C(c1ccc2c(c1)OC(c1ccccc1)(c1ccccc1)O2)N1CCCCC1 | – | 53 | 28 | 673 | Activity [7]: inactive
27 | COc1ccc(C2(c3ccc(Cl)cc3Cl)Oc3cc(F)c(C(=O)N4CCCCC4)cc3O2)cc1 (stereo unspecified) | 5 | 34 | 2 | 88 | ED50 [2]: 8 mg/kg
28 | O=C(c1cc2c(cc1F)OC(c1ccccc1)(c1ccccc1)O2)N1CCOCC1 | 26 | 33 | 15 | 272 | –
29 | O=S(=O)(c1ccc2c(c1)OC(c1ccccc1)(c1ccccc1)O2)N1CC=C(c2ccc(F)cc2)CC1 | – | – | 13 | – | Ki [9]: > 10000 nM; Activity [7]: inactive
